Results: ChEMBL document CHEMBL4000155, “Synthesis and Antileukemic Activities of Piperlongumine and HDAC Inhibitor Hybrids against Acute Myeloid Leukemia Cells” (J Med Chem, 2016)
Calls of active or inactive are those of the source. The calls are words filed in the database; no cut-off is given here.

Key:
[1] = test system: U-937; experiment: Effect on SAHA-induced DNA damage in p53 null human U937 cells assessed as decrease in Rad51 expression level by measuring ratio of Rad51 to beta-actin level at 2 uM after 24 hrs by Western blot analysis relative to control; type: functional
Outline: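 U937 cells treated 24 h, alone or PL+SAHA. Whole-cell lysates (protease/phosphatase inhibitors) immunoblotted for γH2AX, CHK1, RAD51, Bim and XIAP. Band densitometry normalised to β-actin, then expressed as fold change relative to the untreated control.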

[2] = test system: U-937; experiment: Antiproliferative activity against p53 null human U937 cells after 72 hrs in presence of SAHA by MTT assay; type: functional, cell-based; settings: U-937, 72 h
Outline: (§1)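 AML cell lines grown in RPMI 1640 with 10% FBS (20% for MOLM-13), 2 mM L-glutamine and penicillin/streptomycin at 37 °C, 5% CO2. Ara-C-resistant HL-60 and CMK sublines came from stepwise cytarabine selection and were kept in 600 nM or 300 nM cytarabine respectively. Cells were treated 72 h. MTT 0.05 mg/mL, 3 h at 37 °C, DMSO solubilization, absorbance at 570 nm. IC50 given ± SEM.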

[3] = test system: U-937; experiment: Induction of apoptosis in p53 null human U937 cells at 4 uM after 24 hrs in presence of SAHA by annexin V-FITC/PI staining based flow cytometry; type: functional
[4] = test system: OCI-AML-3; experiment: Antiproliferative activity against human OCI-AML3 cells after 72 hrs in presence of SAHA by MTT assay; type: functional, cell-based; settings: OCI-AML-3, 72 h; outline: as §1
[5] = test system: CMK; experiment: Antiproliferative activity against human CMK cells after 72 hrs in presence of SAHA by MTT assay; type: functional, cell-based; outline: as §1
[6] = test system: U-937; experiment: Induction of apoptosis in p53 null human U937 cells assessed as caspase 3 cleavage at 2 uM after 24 hrs in presence of SAHA by Western blot analysis; type: functional, cell-based
Outline: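 U937 cells exposed for 24 h. Lysates with protease/phosphatase inhibitors were separated by SDS-PAGE, transferred to PVDF and probed for PARP and cleaved caspase-3, with β-actin as loading control.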

[7] = test system: U-937; experiment: Induction of apoptosis in p53 null human U937 cells at 2 uM preincubated with NAC for 3 hrs followed by compound addition measured after 24 hrs in presence of SAHA by annexin V-FITC/PI staining based flow cytometry; type: functional, cell-based
Outline: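 U937 cells preincubated 3 h with 3 mM NAC or vehicle and washed with PBS to remove excess NAC. Then drug alone or with SAHA for 24 h. Apoptosis scored as % Annexin V+ by Annexin V-FITC/PI flow cytometry; vehicle DMSO < 0.1% v/v.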

[8] = Antiproliferative activity against human CMY cells after 72 hrs in presence of SAHA by MTT assay; type: functional, cell-based; outline: as §1
[9] = test system: MOLM-13; experiment: Induction of apoptosis in human MOLM13 cells harboring wild type p53/FLT3-ITD mutant at 4 uM after 24 hrs in presence of SAHA by annexin V-FITC/PI staining based flow cytometry; type: functional
Outline: (§2)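 Cells treated 24 h, single agents or SAHA+PL at 1:1 (each drug at the stated concentration). Annexin V-FITC/PI kit staining, then flow cytometry, reported as % Annexin V+ cells. Three independent experiments in triplicate, with data from one representative experiment. DMSO <0.1% vehicle control.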

[10] = Antiproliferative activity against human CMS cells after 72 hrs in presence of SAHA by MTT assay; type: functional, cell-based; outline: as §1
[11] = test system: MDA-MB-231; experiment: Antiproliferative activity against human MDA-MB-231 cells after 24 hrs by MTT assay; type: functional, cell-based; settings: MDA-MB-231, 24 h
[12] = Chemical stability of the compound in pH 7.4 phosphate buffer at 50 uM incubated up to 4 hrs in presence of GSH by HPLC analysis; type: physicochemical; settings: pH 7.4, 4 h
Outline: (§3)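 Compound at 50 μM incubated with or without 5 mM GSH in phosphate buffer pH 7.4 at 37 °C for up to 4 h. Mixtures analysed by HPLC with water/0.1% formic acid/10% methanol versus 0.1% formic acid in acetonitrile, 0.5 mL/min, 10–80% B gradient over 18 min.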

[13] = Stability of the compound in human U937 cell lysate at 50 uM incubated for 1.5 hrs in presence of GSH by HPLC analysis; type: ADME, cell-based; settings: u-937, 1.5 h
[14] = test system: U-937; experiment: Cytotoxicity against p53 null human U937 cells assessed as decrease in cell viability at 0.5 to 5 uM after 24 hrs by MTT assay; type: functional, cell-based
Outline: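 MCF-10A (DMEM/F12, 5% horse serum, hydrocortisone, cholera toxin, insulin, EGF) and U937 (RPMI 1640, 10% FBS) were exposed to 0.5–5 μM, alone or PL+SAHA 1:1, for 24 h. MTT 0.05 mg/mL, 3 h at 37 °C, DMSO solubilization, A570. Viability given as mean ± SD of four to six independent experiments. DMSO <0.1% vehicle control.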

[15] = test system: U-937; experiment: Induction of apoptosis in p53 null human U937 cells at 0.5 uM after 24 hrs by annexin V-FITC/PI staining based flow cytometry; type: functional; outline: as §2
[16] = Chemical stability of the compound in pH 7.4 phosphate buffer at 50 uM incubated up to 4 hrs in absence of GSH by HPLC analysis; type: physicochemical; settings: pH 7.4, 4 h; outline: as §3

IC50 [2] [nM]	IC50 [4] [nM]	IC50 [11] [nM]	Stability [12]	Stability [13]	Stability [16]	Compound	Ratio [1]	Activity [3] [%]	IC50 [5] [nM]	Activity [6]	Activity [7]	IC50 [8] [nM]	Activity [9] [%]	IC50 [10] [nM]	Activity [14]	Activity [15]
767	1110					COc1cc(/C=C/C(=O)N2CCC=CC2=O)cc(OC)c1OC [PIPLARTINE]	0.9	81.1	613	Active	inactive	442	77.5	1040		
		382	Stable	Unstable	Stable	COc1cc(/C=C/C(=O)N2CCC=CC2=O)cc(OC)c1OCCCCCCC(=O)NO									Active	inactive
